Hep lipid drop – hepatic lipid droplet formation modulation; AML12 mouse hepatocytes, oleate lipid droplets, BODIPY imaging; inhibition, % at 6.5 µM; 240,000 tested, 0.4% active; AID 1656;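 active = lipid droplet intensity inhibited by at least 50%, with more than 500 cells counted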
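Assay system: AML12 hepatocytes (mouse); Probe or stimulus: oleic acid at 100 µM to induce lipid droplet formation; Dosing: compound at 6.5 µM only; Schedule: compound with oleate, overnight; Detection: fluorescence imaging, 20x objective, two fields per well; Measure: % inhibition of lipid droplet signal.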
STAT1 blocker – reduces IFN-gamma driven STAT1 reporter signal. NIH 3T3 STAT1-luciferase reporter, luminescence. inhibition, % at 5.5 µM. 200,000 tested, 0.35% active;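 active = inhibition above a set limit, the mean inhibition across all tested compounds plus 3 SD, cut at about 34% in these data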
PPC-1+TRAIL kill – kills PPC-1 cancer cells in the presence of TRAIL; PPC-1 cells + TRAIL, ATPLite viability luminescence; cell killing (% activity), % at 4 µM or 5 µM; 220,000 tested, 0.41% active; AID 1443;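 active = cell killing above 50% in the first pass at 4 µM, then a duplicate retest at 5 µM averaging 50% or more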
Platelet DG rel – platelet dense granule release activity. 300,000 tested, 0.22% active. human platelet-rich plasma, SFLLRN dense granule ATP release, luminescence. inhibition, %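 (compounds screened at 7.5 µM in platelet-rich plasma)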;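 active = mean replicate score, as percent of positive control, at or above 50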
H9c2 TAG inh – triacylglycerol accumulation inhibition; 230,000 tested, 0.66% active; inhibition, % at 12.5 µM; H9c2 cells, Nile Red lipid (TAG) fluorescence; cells loaded with 200 µM oleic acid;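 active = pattern-corrected inhibition of lipid staining of at least 50% with the nuclear-stain viability signal not falling by more than 50%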
STAT3 inh – inhibitors of IL-6 induced STAT3 signaling. 190,000 tested, 0.89% active. U3A cells, IL-6 STAT3-luciferase reporter, luminescence; host cell line lacks STAT1. inhibition, % at 5.5 µM;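 active = inhibition above the mean inhibition across all screened compounds plus 3 SD, cut at about 44% in these data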
PPC1 cytotox – kills PPC-1 cells | shares compounds with PPC-1+TRAIL kill | PPC-1 viability, ATPlite luminescence, overnight | cytotoxicity, % at 5 µM | 1,200 tested, 50% active | AID 1447;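 active = reconfirmed compounds whose average cytotoxicity reaches 50% or more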
A number is an active result; . = inactive; / = not tested or not shown. The list is not random: actives were taken first. Their share in the collection is about 1.5%.

SMILES	Hep lipid drop	STAT1 blocker	PPC-1+TRAIL kill	Platelet DG rel	H9c2 TAG inh	STAT3 inh	PPC1 cytotox
O=C(NCC1CCCO1)c1ccc2c(c1)C(=O)N(C1CCCCC1)C2=O (stereo unspecified)	.	.	.	.	.	.	.
COc1ccc(Br)cc1CN(C)C(=O)c1ccccc1SCC(=O)N1CCCC1	/	/	/	/	.	/	/
O=C(CCNC(=O)C1CCN(S(=O)(=O)c2ccccc2)CC1)NCc1ccc(Cl)cc1	.	/	/	.	/	/	/
Cc1ccc(-c2ccc(SCC(=O)Nc3ccc4c(c3)OCCO4)nn2)cc1	.	.	.	.	/	.	/
Cc1ccccc1NC(=O)CN(C)S(=O)(=O)c1cccs1	.	/	/	.	/	/	/
C=CCN(CC=C)S(=O)(=O)c1ccc(NC(=O)COc2ccccc2OC)cc1	.	.	.	/	.	.	.
C#CC(C)OCC1CNC(=S)O1 (stereo unspecified)	/	/	/	/	.	/	/
CCOC(=O)C1=C(C)N=c2s/c(=C3/C(=O)Nc4ccccc43)c(=O)n2C1c1ccc(C)cc1 (stereo unspecified)	.	.	.	.	.	.	/
O=C(Nc1nc(-c2ccc3ccccc3c2)cs1)C1CCN(S(=O)(=O)c2cccs2)CC1	.	.	.	.	/	.	/
Cc1ccc(N/C(N)=N/c2nc3c(c(=O)[nH]2)CCCC3)c(C)c1	/	.	.	.	/	.	/
CCC/C=C/c1ccc(CN2C(C)C(=O)N(Cc3cn(CCC4OCCCO4)nn3)CCS2(=O)=O)cc1 (stereo unspecified)	/	/	/	/	.	/	/
Cc1ccc(NC(=O)COC(=O)Cn2cnc3ccccc32)c(C)c1	/	/	/	/	.	/	/
C=CC(=O)Nc1cccc(CN2C(=O)N(c3cc(OC)cc(OC)c3)Cc3cnc(NCCCCN(CC)CC)nc32)c1	/	/	/	/	.	/	/
c1ccc(CCNc2ccnc3cc4ccccc4cc23)cc1	.	.	.	.	104	.	.
Cc1cc2ncc(-c3ccc(Cl)cc3)c(N)n2n1	.	.	.	.	.	.	/
Clc1cccc(-c2cc3nc4c(c(N5CCOCC5)n3n2)CCCC4)c1	.	.	.	.	/	.	.
O=C(OCc1cccc(Cl)c1)c1cc([N+](=O)[O-])ccc1N1CCOCC1	/	/	/	.	.	/	/
O=S1(=O)c2cccc3cccc(c23)N1Cc1ccc(-c2nnco2)cc1	.	.	.	.	/	.	.
Oc1ccc(C(=Nc2ccccc2)c2ccccc2)c(O)c1	/	/	/	/	.	/	/
C=C(C)C(=O)N1CCN(C(=O)C(=C)C)c2ccccc21	/	/	/	/	.	/	/
OCc1ccccc1-c1ccc2nccn2c1	/	/	/	/	.	/	/
Cc1cc(C)cc(C(O)c2ncc(-c3cccc(F)c3)[nH]2)c1 (stereo unspecified)	/	/	/	/	.	/	/
CCC(=O)Nc1cccc(-c2cn3ccsc3n2)c1	.	.	.	.	.	.	.
CC(=O)/C(=C/c1ccccc1)C(=O)Nc1ccccc1C	.	.	.	.	/	.	/
O=C(N/N=C/c1cccs1)c1n[nH]c2c1CCCC2	.	/	56.4	.	.	/	.
SMILES	Hep lipid drop	STAT1 blocker	PPC-1+TRAIL kill	Platelet DG rel	H9c2 TAG inh	STAT3 inh	PPC1 cytotox
C[C@@H]1CN([C@@H](C)CO)C(=O)CCCn2nncc2CO[C@@H]1CN(C)C(=O)Nc1cccc(Oc2ccccn2)c1	/	/	/	/	.	/	/
Cc1cccnc1NC(=O)Cn1nc([N+](=O)[O-])cc1C	.	.	.	.	.	.	/
C/C(=N\Nc1cccc2cccnc12)c1ccccn1	/	41	.	.	.	68	.
COc1ccccc1C(NC(=O)C1CCN(CCOc2ccccc2)CC1)c1ccccn1 (stereo unspecified)	/	/	/	/	.	/	/
Cc1ccc(-c2cc(C(=O)N/N=C\c3cnn(C)c3C)c3ccccc3n2)cc1C	.	.	53	.	.	.	.
CCOc1ccc(NC(=O)c2ccc(N)cc2)cc1	.	.	.	.	.	.	.
C/C=C(\C)C(=O)Nc1cccc(C2=NOC3(C2)C[C@@H](C(N)=O)N(C(=O)c2cc([N+](=O)[O-])cc([N+](=O)[O-])c2C)C3)c1 (stereo partly specified)	.	/	.	.	.	/	/
CCOc1ccc(OCC(=O)Nc2nccs2)cc1	.	60.7	.	69.0	.	95.3	51.5
CCCCCCNC(=O)O[C@H]1Cn2c(=O)ccc(=O)n2[C@@H]2CN(S(=O)(=O)c3ccc(C)cc3)C[C@]12O	/	/	/	/	.	/	/
CC1(C)CC(=O)C=C(c2ccc(COC(=O)C(c3ccccc3)c3ccccc3)cc2)C1=O	/	/	/	/	.	/	/
C/C(=N\NC(=O)c1cccs1)c1ccncc1	.	/	/	.	/	/	/
CC(C=NNC(=O)C(=O)NN=CC(C)=Cc1ccccc1)=Cc1ccccc1	/	/	/	/	.	/	/
COc1ccc(CSc2nc3ccccc3[nH]2)cc1	/	.	57.7	/	.	.	55.2
O=C(Nc1ccc(-c2cn3ccsc3n2)cc1)C1CC1	/	.	61.3	/	.	.	64.3
CCOC(=O)c1c(C)nc2sc3c(c2c1-c1ccc(OC)cc1)NC(c1ccccc1)NC3=O (stereo unspecified)	/	.	.	.	/	.	/
Cc1cccc(N2C(=S)NC3c4ccccc4OC2(C)C3C(=O)N(C)C)c1 (stereo unspecified)	.	.	.	.	.	.	.
CCCCNC(=O)CSc1cc(=O)n(C)c2ccccc12	.	.	.	.	.	.	/
N#CC1(NC(=O)COc2ccc(C(N)=O)cc2)CCCC1	/	/	/	/	.	/	/
CN(C)Cc1c(-c2ccc(Cl)cc2)nc2ccccn12	.	.	.	.	.	.	/
COc1ccc(-c2ccc(SC)nn2)cc1	.	58.7	76.7	57.3	.	83.6	68.7
COc1ccc(C(C)NC(=O)C2CCCO2)cc1OC (stereo unspecified)	.	.	.	.	/	.	.
O=[N+]([O-])c1ccccc1C=NNC(=S)NN=Cc1ccccc1[N+](=O)[O-]	/	/	/	/	.	/	/
COCCN1C[C@@H](CO)O[C@@H](n2cnc3c(N(C)C)ncnc32)C1	/	/	/	/	.	/	/
Clc1ccc(-c2nc3nc4ccccc4nc3n2Cc2ccco2)cc1	.	.	.	/	.	.	.
COc1ccc(S(=O)(=O)N2CCCCC2c2cc(C(=O)Nc3ccc(F)c(Cl)c3)no2)cc1 (stereo unspecified)	/	/	/	/	.	/	/
COc1cccc(NC(=O)c2cc([N+](=O)[O-])ccc2NCc2cccnc2)c1	.	.	.	.	/	.	/
COc1ccc(NC(=O)c2cc(-c3cc(C)cc(F)c3)n[nH]2)cc1OC	/	/	/	/	.	/	/
CC(=O)N1CCN(C(=O)COc2ccccc2C(=O)Nc2ccccc2)CC1	.	.	.	.	.	.	.
O=C(Nc1ccc(-c2cn3ccsc3n2)cc1)C1CCCC1	/	.	72.6	.	.	.	73.3
Cc1cc(C(=O)Nc2ccc3c(c2)OCCO3)co1	/	.	.	.	/	.	.

High-throughput results as filed in PubChem.
